Assay results from ChEMBL document CHEMBL5131497, “Design, Synthesis, and Characterization of TNP-2198, a Dual-Targeted Rifamycin-Nitroimidazole Conjugate with Potent Activity against Microaerophilic and Anaerobic Bacterial Pathogens” (J Med Chem, 2022).
≈ marks a conversion by molar mass, not a printed value.

How the values were obtained:
[1] = Drug distribution in Sprague-Dawley rat stomach content measured at 2 hrs; type: ADME, tissue-based; conditions: read-out: Ct
How it was run: (§1)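 Sprague–Dawley rats were dosed with TNP-2198. Concentrations were measured in plasma (ng/mL) and in tissues or contents (ng/g) at 0.5, 2, 6, 12 and 24 h after dosing. Values below the limit of quantification are reported as BLOQ.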

[2] = Drug distribution in Sprague-Dawley rat gums measured at 2 hrs; type: ADME, tissue-based, Gingiva; conditions: read-out: Ct; how it was run: as §1
[3] = Drug distribution in Sprague-Dawley rat gums measured at 6 hrs; type: ADME, tissue-based, Gingiva; conditions: read-out: Ct; how it was run: as §1
[4] = Drug distribution in Sprague-Dawley rat large intestine content measured at 12 hrs; type: ADME, tissue-based; conditions: read-out: Ct; how it was run: as §1
Clostridioides difficile [5] = assay: Antibacterial activity against Clostridioides difficile BAA 1382; type: functional
Bifidobacterium longum = assay: Antibacterial activity against Bifidobacterium longum ATCC 15707; type: functional
[6] = Drug distribution in Sprague-Dawley rat large intestine content measured at 24 hrs; type: ADME, tissue-based; conditions: read-out: Ct; how it was run: as §1
Clostridioides difficile [7] = assay: Antibacterial activity against fluoroquinolone-resistant Clostridioides difficile CB1941 harboring gyrAD71Y/T82A mutant measured after 3 days; type: functional; conditions: CB1941, 72 h, time 3 day
Clostridioides difficile [8] = assay: Antibacterial activity against rifampicin-resistant Clostridium difficile MMX 3587; type: functional
[9] = Oral bioavailability in Beagle dog at 25 mg/kg; type: ADME, organism-based, Canis lupus familiaris; conditions: in vivo
[10] = Drug distribution in Sprague-Dawley rat stomach tissue measured at 0.5 hrs; type: ADME, tissue-based; conditions: read-out: Ct; how it was run: as §1
Syrian golden hamster = assay: Antibacterial activity against Clostridioides difficile UNT-103-1 infected in Syrian hamster assessed as survival at 5 mg/kg, po administered once a daily for 5 days after 18 hrs post 10 mg/kg clindamycin treatment; type: functional, Mesocricetus auratus; conditions: time 5 day
How it was run: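 Male Golden Syrian hamsters (80-90 g), housed singly, were gavaged with C. difficile UNT103-1 grown in sporulation medium broth and diluted to OD600 1 in prereduced broth. […] From 18 h later, drug or vehicle was given by oral gavage once daily for 5 days. Survival was recorded through day 21.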

Bifidobacterium breve = assay: Antibacterial activity against Bifidobacterium ATCC 15698; type: functional
Clostridioides difficile [11] = assay: Resistance development in Clostridioides difficile MMX 4381 assessed as spontaneous resistance frequency using at 1.23 x 10^9 CFU inoculum at 0.5 ug/ml; type: functional; conditions: dose 0.5 µg/ml
Helicobacter pylori [12] = assay: Antibacterial activity against metronidazole-resistant Helicobacter pylori CB1573 harboring rdxAR16S mutant measured after 5 days by agar dilution method; type: functional; conditions: CB1573, 120 h, time 5 day
How it was run: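 Agar dilution per CLSI. Wild-type ATCC 700392 (CB1531) and its derivatives carry defined resistance determinants. Drugs, alone or in 1:1 molar mixtures, were diluted 2-fold from 100× stocks into Mueller–Hinton agar with aged (≥2 weeks) sheep blood (5% v/v). MIC read after 5 days at 35 °C under microaerobic conditions from a campylobacter gas-generating system.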

[13] = Drug distribution in Sprague-Dawley rat stomach tissue measured at 6 hrs; type: ADME, tissue-based; conditions: read-out: Ct; how it was run: as §1
[14] = Clearance in C57BL/6 mouse at 5 mg/kg, iv; type: ADME, organism-based; conditions: in vivo
How it was run: (§2)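 Plasma PK after single intravenous or oral dosing. Mice C57BL/6 at 5 mg/kg IV or 20 mg/kg PO; Sprague–Dawley rats at 10 mg/kg IV or 50 mg/kg PO; beagle dogs at 5 mg/kg IV or 25 mg/kg PO. AUC reported in ng·h/mL. Clearance from the IV arms in mL/min·kg.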

[15] = Drug distribution in Sprague-Dawley rat vaginal tissue measured at 2 hrs; type: ADME, tissue-based, Vagina; conditions: female, read-out: Ct; how it was run: as §1
[16] = Drug distribution in Sprague-Dawley rat vaginal secretion measured at 6 hrs; type: ADME, tissue-based, Vaginal fluid; conditions: female, read-out: Ct; how it was run: as §1
Clostridioides difficile [17] = assay: Resistance development in Clostridioides difficile MMX 4381 assessed as mutation prevention concentration using at 1.90 x 10^8 CFU inoculum; type: functional; conditions: dose 0.5 µg/ml
Clostridioides difficile [18] = assay: Antibacterial activity against rifampicin/fluoroquinolone-resistant Clostridioides difficile CB1942 harboring rpoBQ489K/gyrAD71Y/T82A mutant measured after 3 days; type: functional; conditions: CB1942, 72 h, time 3 day
[19] = AUC in C57BL/6 mouse at 20 mg/kg, po; type: ADME, organism-based; set-up: dose 20 mg/kg, route po; conditions: in vivo; how it was run: as §2
[20] = Clearance in Beagle dog at 5 mg/kg, iv; type: ADME, organism-based, Canis lupus familiaris; conditions: in vivo; how it was run: as §2
Helicobacter pylori [21] = assay: Resistance development in Helicobacter pylori MMX 3719 assessed as spontaneous resistance frequency using at 1.90 x 10^8 CFU inoculum at 1 ug/ml; type: functional; conditions: dose 1 µg/ml
How it was run: (§3)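 H. pylori MMX 3719 exposed to 0.5, 1, 2 and 4 µg/mL drug with an inoculum of 1.90×10^8 CFU at each level. Two independent tests were run, and resistant colonies were counted and averaged. A spontaneous resistance frequency was reported for each concentration, and the MPC was taken across the concentrations tested.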

[22] = Half life in Beagle dog at 25 mg/kg, po; type: ADME, organism-based, Canis lupus familiaris; conditions: in vivo
How it was run: (§4)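 Single-dose PK of TNP-2198 was run in C57BL/6 mice (IV 5 mg/kg; PO 20 mg/kg) and beagle dogs (IV 5 mg/kg; PO 25 mg/kg). Terminal half-life (h) was derived from plasma profiles, together with Tmax, Vdss, CL, AUC and oral bioavailability.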

Prevotella disiens = assay: Antibacterial activity against Prevotella disiens MMX 3446; type: functional
[23] = Half life in Beagle dog at 5 mg/kg, iv; type: ADME, organism-based, Canis lupus familiaris; conditions: in vivo; how it was run: as §4
[24] = Drug distribution in Sprague-Dawley rat large intestine content measured at 2 hrs; type: ADME, tissue-based; conditions: read-out: Ct; how it was run: as §1
Prevotella bivia = assay: Antibacterial activity against Prevotella bivia ATCC 29303/MMX 5718; type: functional
Peptostreptococcus sp. = assay: Antibacterial activity against Peptostreptococcus magnus ATCC 14956; type: functional
Gardnerella vaginalis [25] = assay: Resistance development in Gardnerella vaginalis MMX 5973 assessed as spontaneous resistance frequency using at 4.50 x 10^8 CFU inoculum at 4 ug/ml; type: functional; conditions: dose 4 µg/ml
How it was run: (§5)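 Resistant colonies were counted at each drug concentration in two separate tests (test 1, test 2) and averaged. The spontaneous resistance frequency was taken from the mean colony count relative to the inoculum plated. Drug levels tested were 0.5, 1, 2 and 4 µg/mL, and a mutation prevention concentration (MPC) was also reported.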

[26] = Antibacterial activity against Mobiluncus mulieris ATCC 35243; type: functional
[27] = Drug distribution in Sprague-Dawley rat large intestine tissue measured at 24 hrs; type: ADME, tissue-based; conditions: read-out: Ct; how it was run: as §1
[28] = Volume of distribution at steady state in C57BL/6 mouse at 5 mg/kg, iv; type: ADME, organism-based; conditions: in vivo, read-out: Vdss
[29] = AUC in Beagle dog at 5 mg/kg, iv; type: ADME, organism-based, Canis lupus familiaris; set-up: dose 5 mg/kg, route iv; conditions: in vivo; how it was run: as §2
[30] = Drug distribution in Sprague-Dawley rat vaginal tissue measured at 24 hrs; type: ADME, tissue-based, Vagina; conditions: in vivo, BLD = below limit of detection; how it was run: as §1
[31] = Drug distribution in Sprague-Dawley rat ascites fluid measured at 0.5 hrs; type: ADME, tissue-based, Ascitic fluid; conditions: read-out: Ct; how it was run: as §1
[32] = AUC in C57BL/6 mouse at 5 mg/kg, iv; type: ADME, organism-based; set-up: dose 5 mg/kg, route iv; conditions: in vivo; how it was run: as §2
Helicobacter pylori [33] = assay: Resistance development in Helicobacter pylori MMX 3719 assessed as mutation prevention concentration using at 1.90 x 10^8 CFU inoculum; type: functional; conditions: dose 0.5 µg/ml; how it was run: as §3
Gardnerella vaginalis [34] = assay: Antibacterial activity against Gardnerella vaginalis ATCC 14018; type: functional
Gardnerella vaginalis [35] = assay: Resistance development in Gardnerella vaginalis MMX 5973 assessed as spontaneous resistance frequency using at 4.50 x 10^8 CFU inoculum at 2 ug/ml; type: functional; conditions: dose 2 µg/ml; how it was run: as §5

CO[C@H]1/C=C/O[C@@]2(C)Oc3c(C)c(O)c4c(c3C2=O)C2=NC3(CCN(CCn5c([N+](=O)[O-])cnc5C)CC3)NC2=C(NC(=O)/C(C)=C\C=C\[C@H](C)[C@H](O)[C@@H](C)[C@@H](O)[C@@H](C)[C@H](OC(C)=O)[C@@H]1C)C4=O [RIFASUTENIZOL]
concentration at 2 h [1]: 1.75e+06 ng/g | concentration at 2 h [2]: 6040 ng/g | concentration at 6 h [3]: 3660 ng/g | concentration at 12 h [4]: 2980 ng/g | MIC (Clostridioides difficile [5]): 0.00025 µg/mL (≈ 0.000265 µM) | MIC (Bifidobacterium longum): 0.015 µg/mL (≈ 0.0159 µM) | concentration at 24 h [6]: 53.9 ng/g | MIC (Clostridioides difficile [7]): ≤ 0.002 µg/mL | MIC (Clostridioides difficile [8]): 0.25 µg/mL (≈ 0.265 µM) | bioavailability [9]: 65% | concentration at 0.5 h [10]: 113000 ng/g | Activity (Syrian golden hamster): 100% | MIC (Bifidobacterium breve): 0.015 µg/mL (≈ 0.0159 µM) | Activity (Clostridioides difficile [11]): 8 10^-9No_unit | MIC (Helicobacter pylori [12]): ≤ 0.002 µg/mL | concentration at 6 h [13]: 10600 ng/g | clearance [14]: 23 mL/min/kg | concentration at 2 h [15]: 5900 ng/g | concentration at 6 h [16]: 6240 ng/g | Activity (Clostridioides difficile [17]): 1 µg/mL | MIC (Clostridioides difficile [18]): 0.06 µg/mL (≈ 0.0636 µM) | AUC [19]: 3040 ng·h/mL | clearance [20]: 20 mL/min/kg | Activity (Helicobacter pylori [21]): <5 10^-9No_unit | half-life [22]: 3.4 h | MIC (Prevotella disiens): 0.015 µg/mL (≈ 0.0159 µM) | half-life [23]: 3.9 h | concentration at 2 h [24]: 1170 ng/g | MIC (Prevotella bivia): 0.015 µg/mL (≈ 0.0159 µM) | MIC (Peptostreptococcus sp.): 0.0005 µg/mL (≈ 0.00053 µM) | Activity (Gardnerella vaginalis [25]): <2 10^-9No_unit | MIC [26]: 0.001 µg/mL (≈ 0.00106 µM) | concentration at 24 h [27]: 7.26 ng/g | Vd [28]: 0.9 L/kg | AUC [29]: 4530 ng·h/mL | Ct [30]: Bld | concentration at 0.5 h [31]: 2620 ng/g | AUC [32]: 3760 ng·h/mL | Activity (Helicobacter pylori [33]): <=0.5 ug ml-1 | MIC (Gardnerella vaginalis [34]): 0.004 µg/mL (≈ 0.00424 µM) | Activity (Gardnerella vaginalis [35]): <2 10^-9No_unit
